The list is not random: actives were taken first. Their share in the collection is about 1.6%.
NR2E3 ag-1: NR2E3 agonists in two-hybrid cells, primary screen, cell-based, luminescence, CHO-S, Gal4-NCOR/VP16-NR2E3; Photoreceptor-specific nuclear receptor (Homo sapiens), Q9Y5X4; luciferase; inhibition of corepressor binding, % at 3.98 µM; 360,000 compounds, 0.35% hits;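 active = inhibition above the mean of all tested compounds plus 3 SD, cut at about 70% in these data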;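 note: higher means lower luciferase signal from less NR2E3 corepressor binding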
VLA-4 inh: inhibition in human VLA-4 binding assay, primary screen, VLA-4 allosteric modulator project, MLPCN library, flow cytometry, VLA-4 expressing cells | inhibition, % (about 7 µM as worked out from the volumes in the protocol) | AID 2557, 2010 | 330,000 compounds, 0.2% hits | ligand binding flow cytometry | Integrin alpha-4 (Homo sapiens), P13612; in the data active = inhibition above about 50%
NR1D1 modulator: modulators of Rev-erb alpha DNA binding, primary screen, biochemical, FITC-DNA, fluorescence polarization, uHTS | Nuclear receptor subfamily 1 group D member 1 (Homo sapiens), P20393 | AID 1259318, 2017 | activity, % at 10 µM | 370,000 compounds, 0.79% hits | Rev-erbα–FITC-DNA binding, 90 min;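 active = activity above about 14%, limit read from the data; passing the limit was not always enough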
NR2E3 ag-2: inhibitors of NR2E3-RetCOR corepressor binding, primary screen, NR2E3 agonist project, biochemical, TR-FRET, GST-NR2E3, biotin-RetCOR | 320,000 compounds, 0.12% hits | inhibition of corepressor binding, % at 4.78 µM | Photoreceptor-specific nuclear receptor (Homo sapiens), Q9Y5X4 | AID 2300, 2010 | 1536-well;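 active = percent inhibition above the cutoff of mean plus 3 SD of all tested compounds, set per screening campaign, cut at about 20% in these data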
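Test system – NR2E3–RetCOR corepressor complex · Quantity – NR2E3 fusion 1.35 nM · Buffer or medium – Tris pH 7.5 · Incubation – Compound–protein incubation for 5 h at 4 °C · Technique – TR-FRET, Eu(K)-anti-GST donor, streptavidin-D2 acceptor, ex 340, em 617/671 nm · Evaluation – percent inhibition of 671/617 nm emission ratio versus biotin and DMSO controls · Plate – 1536-well format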
PG9 binder: binders of HIV-1 gp120 antibody PG9, primary screen, biochemical, TR-FRET; TR-FRET gp120-PG9 antibody binding; inhibition, % at 6.7 µM; 360,000 compounds, 0.43% hits; AID 624416, 2012; in the data active = inhibition above about 8.5%
NR1D1 mod conf: modulators of Rev-erb alpha DNA binding, confirmation, biochemical, FITC-DNA, fluorescence polarization, single point; 90 min; AID 1259319, 2017; 3,000 compounds, 61% hits; activation, % at 25 µM; shares compounds with NR1D1 modulator;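 active = activation at or above a set limit, or at least 3 SD above the negative control mean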
RORg counter: modulation of RORgamma DNA binding, dose response, counter-screen for Rev-erb alpha modulator project, biochemical, fluorescence polarization, FITC-DNA. shares compounds with NR1D1 modulator. purified RORgamma protein-FITC-DNA binding. IC50, µM. 910 compounds, 8% hits;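 active = Compounds whose fitted half-maximal concentration for disrupting protein-DNA binding is below 10 micromolar; the record names Rev-erb in its text, so the target is in doubt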
A number is an active result; 0 = inactive; - = no result given.

SMILES	NR2E3 ag-1	VLA-4 inh	NR1D1 modulator	NR2E3 ag-2	PG9 binder	NR1D1 mod conf	others
CCOC(=O)C1C(c2ccccc2)C(C(=O)OCC)S(=O)(=O)C(CCN(CC)CC)S1(=O)=O (stereo not drawn)	0	0	0	0	0	-
O=C(OCC#CCSc1nnc(-c2cccc3ccccc23)o1)c1cnc[nH]1	0	0	0	-	0	-
CN(C(=O)COC(=O)CCc1nc2ccccc2c(=O)[nH]1)C1CCS(=O)(=O)C1 (stereo not drawn)	0	0	0	0	0	-
O=c1c2ccc(F)cc2nc2sc(Nc3ccc4c(c3)CCC4)nn12	-	-	74	-	-	0
COCCCNC(=O)C[C@H]1C[C@@]2(C(=O)OC)C(=C[C@H](C3CCCC3)O[C@@H]2C)N(CCC2=CCCCC2)C1=O	-	-	0	-	-	-
O=C(NCc1c(F)cccc1F)C1CCCN(c2ncccn2)C1 (stereo not drawn)	-	-	0	-	-	-
COc1ccc(S[C@]2(C(=O)N3CCN(c4ncccn4)CC3)CC(=O)N(c3ccccc3)[C@@H]2c2ccc(OC)cc2)cc1	-	-	0	-	-	-
O=C1COc2ccc(C(=O)CSc3nc4ccccc4c(=O)n3-c3ccc(Cl)c(Cl)c3)cc2N1	0	0	26	0	0	0
CN1C(=O)/C(=C/C=C2\SCCN2C)N(C)C1=S	0	-	51	-	0	22
O=C(NCCN1C(=O)C2C3C=CC(C3)C2C1=O)c1cc(F)cc(F)c1 (stereo not drawn)	-	-	0	-	-	-
CCOC(=O)c1c(NC(=O)c2cccc(N3C(=O)CCC3=O)c2)sc2c1CCN(CC)C2	0	0	0	0	0	-
N#Cc1ccc(Cn2ccc3ccc(-c4ccc5ccn(C(=O)C6CCCCC6)c5c4)cc32)cc1	-	-	36	-	-	18
Cc1nn(C)c(C)c1N1C(=O)c2cccc3c(N)ccc(c23)C1=O	0	0	174.7	0	0	156.7	RORg counter=1.83
COc1cccc(C(=O)CSc2nnc(-c3cc(OC)cc(OC)c3)o2)c1	0	0	27	0	0	36	RORg counter=0
Cc1nc(N2CCN(c3ccccn3)CC2)c2c(C)c(C(=O)Nc3c(C)cc(Br)cc3C)sc2n1	0	0	28	0	0	0
CC(C)c1nc(SCC(=O)Nc2ccc(C(=O)O)cc2)c2c3c(sc2n1)CCCC3	0	0	0	0	0	-
CC(=O)c1cc(-c2ccccc2)n(CC(=O)NCc2ccccc2)c1C	-	-	0	-	-	-
COc1ccc(NC(=O)C2CCN(C(=O)c3ccccc3)CC2)cc1OC	0	0	0	0	0	-
Cc1ccccc1NC(=O)C(C)Sc1nnc(CN2CCCC2)n1Cc1ccccc1 (stereo not drawn)	0	-	0	-	0	-
Cc1nc(SCc2nc3c(F)cccc3[nH]2)c2oc3ccccc3c2n1	0	0	29.8	-	0	38.5	RORg counter=0
Fc1ccc(-c2nc3c(Cl)cc(C(F)(F)F)cn3c2Cl)cc1	0	0	35	0	0	19
COc1ccc(C(=O)/C=C(\Nc2ccc(Br)c(C)c2)c2ccc(OC)cc2OC)c(OC)c1	-	-	0	-	-	-
CCOC(=O)C1CCCN(C2CC(=O)N(c3ccc(N4C(=O)CC(N5CCCC(C(=O)OCC)C5)C4=O)cc3)C2=O)C1 (stereo not drawn)	0	0	0	0	0	-
COc1ccc(-c2cc(-c3ccccc3)nc(SCC(=O)Nc3ncc(C)s3)c2C#N)cc1	0	0	39	0	0	0
O=C1c2ccccc2C(Nc2ccc(S(=O)(=O)N3CCCCC3)cc2)N1c1ccccn1 (stereo not drawn)	0	0	25	0	0	21
SMILES	NR2E3 ag-1	VLA-4 inh	NR1D1 modulator	NR2E3 ag-2	PG9 binder	NR1D1 mod conf	others
CCOc1ccc2cc(C#N)c(SCC(=O)NC(C)CC)nc2c1 (stereo not drawn)	-	0	-	0	-	-
CCCc1cn(-c2ccc3c(c2)[C@@]2(CC(=O)N(C)C2c2ccccc2)C(=O)N3CC(C)C)nn1 (stereo partly drawn)	-	-	0	-	-	-
COC(=O)c1c(C)[nH]c(C(=O)/C=C/c2ccc(C)cc2)c1C	0	0	26.3	0	0	0
Cc1sc(NC(=O)Cc2ccc3c(c2)OCO3)nc1-c1ccc2c(c1)CCN2C(=O)c1ccc(F)cc1	0	0	0	0	0	-
Cc1ccc(-n2nnc(-c3cc4ccccc4nc3Cl)n2)cc1	0	0	35	0	0	30
N#CC(C(=O)NCCc1ccccc1)c1nc2ccccc2nc1N1CCCCC1 (stereo not drawn)	0	0	36.5	0	0	0
COc1ccccc1NC(=O)c1sc2ncn(Cc3cccc(C)c3)c(=O)c2c1C	0	0	55	0	0	54	RORg counter=1.1
CC(=O)c1cc2c(cc1N/C(=N/S(=O)(=O)c1ccc(C)cc1)c1ccccc1)OCO2	0	0	0	0	0	-
Cn1cc(C2=C(c3ccc(Cl)cc3Cl)C(=O)NC2=O)c2ccccc21	0	0	36	0	0	20
C=CCNC(=O)c1ccc(-c2nc(-c3ccc(Cl)cc3Cl)cs2)cc1	0	0	31	0	0	44	RORg counter=0
CCOC(=O)c1sc(Nc2nc(C)cc(OC)n2)nc1C	0	0	14.6	0	0	0
COc1ccc(NC(=O)C2(S(=O)(=O)c3ccc(C)cc3)CC2)cc1OC	0	0	0	0	0	-
Cc1ccc2cc(CN(C)S(C)(=O)=O)c(=O)[nH]c2c1	0	0	0	0	0	-
C=CCCC(=O)N[C@H]1CC[C@@]23CCCN2C(=O)CCC[C@H]3[C@H]1CCC	-	-	0	-	-	-
CCN(c1ccccc1)S(=O)(=O)c1ccc(C(=O)N2CC(C)CC(C)C2)cc1 (stereo not drawn)	0	0	0	0	0	-
COC(=O)C1CN(C2CC2)CCS(=O)(=O)N1Cc1cn(Cc2ccc(C)cc2)nn1 (stereo not drawn)	-	-	0	-	-	-
O=C(Nc1nnc(-c2ccc3c(c2)OCCO3)o1)c1ccc(Cc2ccccc2)cc1	0	0	31	0	0	0
COc1ccc(S[C@]2(C(=O)N(C)C)CC(=O)N(c3ccccc3)[C@@H]2c2ccc(OC)cc2)cc1	-	-	0	-	-	-
COc1ccc2nc(C)cc(Sc3nc4ccccc4s3)c2c1	0	0	0	0	0	-
COCCOC1CCN(C(=O)c2cc(COc3ccc(-n4cncn4)cc3)on2)CC1	0	0	0	0	0	-
Fc1cccc(CSc2ncnc3c2oc2ccccc23)c1	0	0	122	0	0	154	RORg counter=6.3
O=C(c1ccc(Cl)cc1)c1cc([N+](=O)[O-])ccc1N1CCOCC1	0	0	0	0	0	-
COc1ccc(Cl)cc1-c1cc(C(=O)Nc2ccc(F)cc2)[nH]n1	0	-	67	-	0	48	RORg counter=0
